Measurements: ChEMBL document CHEMBL4477202, “Synthesis and evaluation of duocarmycin SA analogs incorporating the methyl 1,2,8,8a-tetrahydrocyclopropa[c]imidazolo[4,5-e]indol-4-one-6-carboxylate (CImI) alkylation subunit” (Bioorg Med Chem, 2016)
Calls of active or inactive are those of the source. The calls are words filed in the database; no cut-off is given here.

Key:
[1] = Solvolysis reactivity of the compound in aqueous buffer assessed as solvolytic rate constant at pH 2 by UV spectrophotometry
[2] = Solvolysis reactivity of the compound in aqueous buffer assessed as half life at pH 2 by UV spectrophotometry
[3] = Solvolysis reactivity of the compound in presence of Zn(acac)2 at 23 degC in MeoH solution by UV spectrophotometry
[4] = Solvolysis reactivity of the compound in presence of Cd(acac)2 at 23 degC in MeoH solution by UV spectrophotometry
[5] = Solvolysis reactivity of the compound in presence of Pb(acac)2 at 23 degC in MeoH solution by UV spectrophotometry
[6] = Solvolysis reactivity of the compound in presence of Ni(acac)2 at 23 degC in MeoH solution by UV spectrophotometry
[7] = Solvolysis reactivity of the compound in presence of Cu(acac)2 at 23 degC in MeoH solution by UV spectrophotometry
[8] = Solvolysis reactivity of the compound in phosphate buffer assessed as half life at pH 3 upto 187 hrs by UV spectrophotometry
Summary of the method: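 UV spectra taken hourly for the first 8 h, then every 12 h, over 0–187 h until absorbance stopped changing. Rate constant and t1/2 derived from initial (A_i) and final (A_f) absorbance.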

[9] = tested on: Betapolyomavirus macacae; experiment: Induction of alkylation at Simian virus 40 150-bp DNA w794 at 10^-5 to 10^-7/M after 24 hrs by PAGE and autoradiography method
Summary of the method: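 w794 DNA incubated with agent at 23 °C for 24 h. Unbound agent was removed by EtOH precipitation, then the DNA was heated at 100 °C for 30 min to cleave strands at alkylated sites. Fragments were resolved by 8% denaturing PAGE against Sanger G, C, A and T sequencing lanes and untreated control DNA, and detected by autoradiography.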

[10] = tested on: L1210; experiment: Cytotoxicity against mouse L1210 cells assessed as cell growth inhibition; type: functional, cell-based
[11] = Solvolysis reactivity of the compound in phosphate buffer at pH 7 upto 187 hrs by UV spectrophotometry
[12] = tested on: Betapolyomavirus macacae; experiment: Induction of alkylation at Simian virus 40 150-bp DNA w794 after 24 hrs by PAGE and autoradiography method
Summary of the method: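 Labelled w794 DNA incubated with agent at 23 °C for 24 h. Unbound agent removed by EtOH precipitation, then thermolysis at 100 °C for 30 min to cleave strands at alkylation sites. Fragments resolved by 8% denaturing PAGE and read by autoradiography, alongside untreated control DNA and Sanger G, C, A, T sequencing lanes.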

Cc1c[nH]c2c1[C@@]13C[C@@H]1CN(C(=O)OC(C)(C)C)C3=CC2=O
K [1]: 5.26 ×10⁻⁶ /s
T1/2 [2]: 37 h

COC(=O)c1nc2c([nH]1)C(=O)C=C1N(C(=O)OC(C)(C)C)CC3CC123 (stereo unspecified)
Stability [3]: Stable
Stability [4]: Stable
Stability [5]: Stable
Stability [6]: Stable
Stability [7]: Stable
T1/2 [8]: 34.7 h

COC(=O)c1nc2c3c(cc(O)c2[nH]1)N(C(=O)c1cc2cc(OC)c(OC)c(OC)c2[nH]1)C[C@H]3CCl
Activity [9]: Active

COC(=O)c1nc2c([nH]1)C(=O)C=C1N(C(=O)c3cc4cc(OC)c(OC)c(OC)c4[nH]3)C[C@@H]3C[C@@]123
IC50 [10]: 2.2 nM

COC(=O)c1cc2c([nH]1)C(=O)C=C1N(C(=O)OC(C)(C)C)CC3CC123 (stereo unspecified)
Stability [3]: Stable
Stability [11]: Stable
Stability [4]: Stable
Stability [5]: Stable
Stability [6]: Stable
Stability [7]: Stable
T1/2 [8]: 177 h

COC(=O)c1nc2c([nH]1)C(=O)C=C1N(C(=O)c3cc4cc(NC(=O)c5cc6ccccc6[nH]5)ccc4[nH]3)C[C@H]3C[C@]123
IC50 [10]: 0.04 nM

COC(=O)c1cc2c([nH]1)C(=O)C=C1N(C(=O)c3cc4cc(NC(=O)c5cc6ccccc6[nH]5)ccc4[nH]3)C[C@@H]3C[C@@]123
IC50 [10]: 0.15 nM

COC(=O)c1nc2c([nH]1)C(=O)C=C1N(C(=O)c3cc4cc(NC(=O)c5cc6ccccc6[nH]5)ccc4[nH]3)C[C@@H]3C[C@@]123
IC50 [10]: 0.7 nM

COC(=O)c1nc2c([nH]1)C(=O)C=C1N(C(=O)OC(C)(C)C)C[C@H]3C[C@]123
IC50 [10]: 70 nM

COC(=O)c1nc2c([nH]1)C(=O)C=C1N(C(=O)c3cc4cc(OC)c(OC)c(OC)c4[nH]3)C[C@H]3C[C@]123
Activity [12]: inactive
IC50 [10]: 0.05 nM

COC(=O)c1cc2c([nH]1)C(=O)C=C1N(C(=O)c3cc4cc(NC(=O)c5cc6ccccc6[nH]5)ccc4[nH]3)C[C@H]3C[C@]123
IC50 [10]: 0.004 nM

COC(=O)c1cc2c([nH]1)C(=O)C=C1N(C(=O)c3cc4cc(OC)c(OC)c(OC)c4[nH]3)C[C@H]3C[C@]123
Activity [12]: Active

COC(=O)c1nc2c([nH]1)C(=O)C=C1N(C(=O)OC(C)(C)C)C[C@@H]3C[C@@]123
IC50 [10]: 1100 nM
